For orientation: viability means a read-out of living cells in per cent, often relative to untreated cells. For orientation: inhibition means the drop in the measured response relative to a control, in per cent.

Experimental findings from PubChem BioAssay are described below.

Active and inactive are the calls of the source.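 How the source made its calls, unless noted: active means Her2 level under about 52% in both replicate screens, with viability over 70% of control (limit read from the data); inconclusive means Her2 under the limit in one screen only, or viability under 70%; inactive means Her2 level above the set limit.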

Assay [1] can be described thus: Her2 expression decrease, cell viability multiplex – SKBR3 breast tumor cells, AlphaScreen, ATP viability, primary screen (AID 461).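 On Her2 level: lower value means less Her2 protein in the cells.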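 On viability: percent of carrier control wells set as 100% viability.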 Particulars: SKBR3 Her2 protein level, 18-24 h, measured here: SKBR3 viability, ATP luminescence, at 10 µM. In general terms: Bead proximity is the source of the signal in Alpha formats.
Assay [2] concerns the target Receptor tyrosine-protein kinase erbB-2 (Homo sapiens) (UniProt P04626). The description is as above. Conditions: 18-24 h, at 10 µM, stronger effect = lower value.
Assay [3] can be described thus: reduced viability of SK-BR-3 breast cancer cells – cell-based, 24 h, human, pilot screen (AID 572;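 active means viability at or below 10% of carrier control in both of two separate runs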;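 further: compound exposure lasted between 18 and 24 h rather than exactly 24 h; 100% = carrier-treated control wells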). Particulars: SK-BR-3 viability, CellTiter-Glo luminescence, at 10 µM, stronger effect = lower value.
Assay [4] can be described thus: HUVEC growth inhibition – cell-based, human, primary screen (AID 575;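 active means viability at or below 30% in both replicate assays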;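 further: 100% = median of untreated cell wells with 0.1% DMSO on each plate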). Particulars: HUVEC proliferation, CellTiter-Glo luminescence, 72 h; at 10 µM; stronger effect = lower value. The gist of the method: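 Material: primary human umbilical vein endothelial cells / Schedule: 72 h exposure, 37 °C, 5% CO2, 30 min RT equilibration / Signal: ATP-based CellTiter-Glo luminescent read / Read-out basis: percent of median DMSO-control luminescence / Control set: 32 DMSO-only cell-control wells (high), 32 MePR drug-control wells (low) per plate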
(Cellular ATP, detected with luciferase, serves as a proxy for viable cell number.)

A short description of assay [5]: H69AR cell proliferation blockers – human, duplicate replicates, primary screen (AID 580;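 active means viability at or under a set limit in both replicates, limit being median viability minus 3 SD, cut at about 48% in these data, passing the limit was not always enough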;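 further: 100% = mean luminescence of untreated wells and 0% = no signal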). Conditions: H69AR lung tumor cells viability, ATP luminescence, 72 h; at 10 µM; stronger effect = lower value.
The nature of assay [6]: MRP1 drug-resistance reversers in H69AR cells – cell-based, doxorubicin co-treatment, pilot screen (AID 601;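 active means viability loss from added drug above about 55%, and viability with drug at most 40%, in both replicates, limit read from the data, passing the limit was not always enough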). Conditions: CellTiter-Glo, 72 h, at 10 µM; for differential viability (reversal): stronger effect = higher value.
A short description of assay [7]: yeast transport mutant growth inhibition pilot in 384-well plates, post-Golgi transport modulator project (AID 636; in the data active means inhibition above about 31%). Conditions: absorbance 615 nm, about 18 h, stronger effect = higher value.
Assay [8] in a line: growth suppression of yeast trafficking mutant, preliminary HTS, modulators of trafficking downstream of Golgi apparatus project, 1536-format plate, OD 615 nm (AID 637; in the data active means inhibition above about 30%). Conditions: yeast transport mutant growth, absorbance 615 nm, 18 h; stronger effect = higher value.
The mark [9] stands for this setting: H69AR cells + 2 uM doxorubicin, measured here: viability with 2 uM doxorubicin, stronger effect = lower value.
Where [10] appears, read: H69AR cells, compound alone cytotoxicity.

Sequence of Receptor tyrosine-protein kinase erbB-2 (Homo sapiens) (P04626 whole entry, looked up): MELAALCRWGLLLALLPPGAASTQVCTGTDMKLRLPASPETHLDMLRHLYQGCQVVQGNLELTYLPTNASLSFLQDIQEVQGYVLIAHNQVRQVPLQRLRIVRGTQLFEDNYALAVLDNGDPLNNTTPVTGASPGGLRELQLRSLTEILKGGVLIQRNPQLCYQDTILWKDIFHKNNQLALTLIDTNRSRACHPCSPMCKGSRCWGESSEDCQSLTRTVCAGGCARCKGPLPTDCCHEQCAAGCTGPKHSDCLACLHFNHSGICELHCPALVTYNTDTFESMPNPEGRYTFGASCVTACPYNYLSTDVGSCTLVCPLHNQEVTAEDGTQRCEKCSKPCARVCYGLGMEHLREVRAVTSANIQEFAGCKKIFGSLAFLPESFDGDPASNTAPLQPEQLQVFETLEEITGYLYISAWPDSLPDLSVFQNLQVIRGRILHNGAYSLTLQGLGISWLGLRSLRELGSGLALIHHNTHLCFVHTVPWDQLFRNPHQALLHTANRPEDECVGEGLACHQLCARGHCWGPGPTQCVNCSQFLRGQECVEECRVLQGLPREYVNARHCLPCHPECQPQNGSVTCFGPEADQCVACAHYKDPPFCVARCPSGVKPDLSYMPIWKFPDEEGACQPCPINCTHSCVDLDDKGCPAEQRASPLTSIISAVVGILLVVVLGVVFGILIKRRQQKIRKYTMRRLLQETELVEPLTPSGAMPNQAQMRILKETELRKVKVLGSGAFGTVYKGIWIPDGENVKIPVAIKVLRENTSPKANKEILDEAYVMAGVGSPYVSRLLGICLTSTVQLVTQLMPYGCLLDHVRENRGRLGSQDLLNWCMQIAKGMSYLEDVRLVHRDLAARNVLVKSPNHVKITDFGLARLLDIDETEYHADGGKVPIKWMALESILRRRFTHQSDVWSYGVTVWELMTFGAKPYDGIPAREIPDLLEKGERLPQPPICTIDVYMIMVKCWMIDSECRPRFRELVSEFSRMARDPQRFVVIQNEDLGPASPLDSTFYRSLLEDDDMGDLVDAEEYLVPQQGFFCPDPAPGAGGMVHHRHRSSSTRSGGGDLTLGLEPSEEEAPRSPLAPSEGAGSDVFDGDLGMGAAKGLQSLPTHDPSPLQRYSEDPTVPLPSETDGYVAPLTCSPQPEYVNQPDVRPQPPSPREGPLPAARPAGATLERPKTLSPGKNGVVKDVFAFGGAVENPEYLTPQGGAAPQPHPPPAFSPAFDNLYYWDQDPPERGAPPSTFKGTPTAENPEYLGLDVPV

In the case of `O=C(NCc1ccco1)c1cnc2n(c1=O)CCS2`, the viability was 101% in assay [1]; 101% (inactive) in assay [3]; 91.3% (inactive) in assay [4]; 89.5% (inactive) in assay [5]; 89.2% in assay [6] (setting [9]); 89.5% in assay [6] (setting [10]). In assay [2], the Her2 level was 94.5% (inactive). In assay [6] (H69AR cells + 2 uM doxorubicin), the differential viability (reversal) is 0.265% (inactive). Further, the inhibition in assay [7] was 0.78% (inactive); in assay [8] it was -1.48% (inactive).

On to `FC(F)Sc1nnc(-c2cccs2)n1-c1ccccc1`, for which the viability in assay [1] is 101%; in assay [3], 101% (inactive); in assay [4], 93.6% (inactive); in assay [5], 98% (inactive); in assay [6] (setting [9]), 87.9%; in assay [6] (setting [10]), 98%. Besides, the Her2 level in assay [2] is 92% (inactive). The differential viability (reversal) in assay [6] (H69AR cells + 2 uM doxorubicin) was 10.1% (inactive). Moreover, the figures for the inhibition in assay [7] and in assay [8] were -7.33% (inactive) and 2.74% (inactive), respectively.

Turning to `Cc1cccc(CCNC(=O)CCc2nc(-c3ccccc3F)no2)c1`, the viability in assay [1] was 91.5%; in assay [3] it was 91.5% (inactive); in assay [4], 89.1% (inactive); in assay [5], 93.5% (inactive); in assay [6] (setting [9]) it was 83.7%; in assay [6] (setting [10]), 93.5%. Also, the Her2 level in assay [2] was 104% (inactive). Besides, the differential viability (reversal) in assay [6] (H69AR cells + 2 uM doxorubicin) was 9.82% (inactive). Besides, the inhibition in assay [7] was -2.37% (inactive); in assay [8], -5% (inactive).

In the case of `CCOC(=O)CSc1nnc(Cn2nnc(-c3ccccc3)n2)n1CC`, the viability in assay [1] was 95.5%; in assay [3], 95.5% (inactive); in assay [4] it was 107% (inactive); in assay [5], 90.7% (inactive); in assay [6] (setting [9]), 92.7%; in assay [6] (setting [10]), 90.7%. Moreover, in assay [2], the Her2 level is 84% (inactive). In assay [6] (H69AR cells + 2 uM doxorubicin), the differential viability (reversal) is -2.04% (inactive). In addition, the inhibition in assay [7] was -7.2% (inactive); in assay [8], -3.17% (inactive).

Turning to `CCOc1ccc(N2C(N)=NC(N)=NC2(C)C)cc1`, the viability in assay [1] is 92.5%; in assay [3] it was 92.5% (inactive); in assay [4] it was 101% (inactive); in assay [5], 75.4% (inactive); in assay [6] (setting [9]), 102%; in assay [6] (setting [10]) it was 75.4%. The Her2 level in assay [2] was 85% (inactive). For the same molecule, the differential viability (reversal) in assay [6] (H69AR cells + 2 uM doxorubicin) was -26.6% (inactive). Besides, the inhibition was -0.26% (inactive) in assay [7] and 12.1% (inactive) in assay [8].

`O=S(=O)(Nc1ccccn1)c1ccc(Oc2ccccc2)cc1`: the viability in assay [1] was 88%; in assay [3], 88% (inactive); in assay [4], 87.8% (inactive); in assay [5], 98.8% (inactive); in assay [6] (setting [9]) it was 88.3%; in assay [6] (setting [10]), 98.8%. In assay [2], the Her2 level is 87.5% (inactive). In addition, in assay [6] (H69AR cells + 2 uM doxorubicin), the differential viability (reversal) is 10.5% (inactive). Moreover, the inhibition in assay [7] was -2.57% (inactive); in assay [8] it was -1.11% (inactive).

For the molecule `Cc1n[nH]c(C)c1S(=O)(=O)N1CCCCCC1`, the viability in assay [1] was 98%; in assay [3], 98% (inactive); in assay [4] it was 105% (inactive); in assay [5] it was 101% (inactive); in assay [6] (setting [9]) it was 101%; in assay [6] (setting [10]) it was 101%. Also, the Her2 level in assay [2] was 80% (inactive). Further, the differential viability (reversal) in assay [6] (H69AR cells + 2 uM doxorubicin) was 0.14% (inactive). The inhibition in assay [7] was -1.58% (inactive); in assay [8] it was -3.17% (inactive).

`CCOC(=O)C1CCN(c2c(NCCN3CCN(c4ccccc4)CC3)c(=O)c2=O)CC1`: the viability in assay [1] was 87.5%; in assay [3], 87.5% (inactive); in assay [4], 92.1% (inactive); in assay [5] it was 99.1% (inactive); in assay [6] (setting [9]), 104%; in assay [6] (setting [10]), 99.1%. In addition, the Her2 level in assay [2] is 98.5% (inactive). The differential viability (reversal) in assay [6] (H69AR cells + 2 uM doxorubicin) was -5.04% (inactive). Also, the values for the inhibition in assay [7] and in assay [8] were 0.38% (inactive) and -3.33% (inactive), respectively.

Regarding `COc1cccc(NC(=O)COc2ccccc2C(N)=O)c1`, the viability in assay [1] was 93.5%; in assay [3], 93.5% (inactive); in assay [4], 83.1% (inactive); in assay [5] it was 105% (inactive); in assay [6] (setting [9]) it was 88.7%; in assay [6] (setting [10]), 105%. The Her2 level in assay [2] is 110% (inactive). For the same molecule, in assay [6] (H69AR cells + 2 uM doxorubicin), the differential viability (reversal) was 16% (inactive). In addition, the inhibition in assay [7] is 0% (inactive); in assay [8], -7.9% (inactive).

Consider `CCOC(=O)N1CCN(C(=O)Cn2ncn3nc(-c4cccs4)cc3c2=O)CC1`, for which the viability is 97% in assay [1]; 97% (inactive) in assay [3]; 111% (inactive) in assay [4]; 90.9% (inactive) in assay [5]; 101% in assay [6] (setting [9]); 90.9% in assay [6] (setting [10]). For the same molecule, in assay [2], the Her2 level is 136% (inactive). In assay [6] (H69AR cells + 2 uM doxorubicin), the differential viability (reversal) is -9.68% (inactive). In addition, the inhibition in assay [7] is 1.71% (inactive); in assay [8], 0.33% (inactive).

As for `CC(C)CCn1c(=O)c2ccccc2n2c(CN(C)Cc3ccccc3)nnc12`, the viability is 83.5% in assay [1]; 83.5% (inactive) in assay [3]; 70.3% (inactive) in assay [4]; 84.4% (inactive) in assay [5]; 12.1% in assay [6] (setting [9]); 84.4% in assay [6] (setting [10]). Also, the Her2 level in assay [2] is 100% (inactive). In addition, the differential viability (reversal) in assay [6] (H69AR cells + 2 uM doxorubicin) is 72.3% (active). The inhibition in assay [7] is -6.08% (inactive); in assay [8], 11.3% (inactive).

Take `CCSc1nncn1/N=C/c1ccc(OC)c(OC)c1`: the viability was 84% in assay [1]; 84% (inactive) in assay [3]; 91.8% (inactive) in assay [4]; 91.6% (inactive) in assay [5]; 95% in assay [6] (setting [9]); 91.6% in assay [6] (setting [10]). For the same molecule, the Her2 level in assay [2] was 124% (inactive). The differential viability (reversal) in assay [6] (H69AR cells + 2 uM doxorubicin) is -3.4% (inactive). Besides, the inhibition in assay [7] was -0.9% (inactive); in assay [8], -7.5% (inactive).

Regarding `CC(=O)N1C(=O)C2(Nc3ccccc3N2)c2ccccc21`, the viability in assay [1] was 110%; in assay [3], 110% (inactive); in assay [4], 104% (inactive); in assay [5] it was 97.6% (inactive); in assay [6] (setting [9]), 88.1%; in assay [6] (setting [10]) it was 97.6%. In assay [2], the Her2 level was 95.5% (inactive). The differential viability (reversal) in assay [6] (H69AR cells + 2 uM doxorubicin) is 9.47% (inactive). The figures for the inhibition in assay [7] and in assay [8] were -7.16% (inactive) and -9.5% (inactive), respectively.

Consider `O=C(CCN1C(=O)C2C3C=CC(C3)C2C1=O)NC1CCCc2ccccc21` (stereo not given), for which the viability is 81% in assay [1]; 81% (inactive) in assay [3]; 76.7% (inactive) in assay [4]; 94.2% (inactive) in assay [5]; 87.7% in assay [6] (setting [9]); 94.2% in assay [6] (setting [10]). Besides, the Her2 level in assay [2] was 90.5% (inactive). For the same molecule, the differential viability (reversal) in assay [6] (H69AR cells + 2 uM doxorubicin) was 6.45% (inactive). In addition, the figures for the inhibition in assay [7] and in assay [8] were -1.89% (inactive) and 5.57% (inactive), respectively.

On to `Cc1ccc(-c2csc3ncn(-n4c(C)ccc4C)c(=O)c23)o1`, for which the viability was 96% in assay [1]; 96% (inactive) in assay [3]; 88.7% (inactive) in assay [4]; 91.3% (inactive) in assay [5]; 81% in assay [6] (setting [9]); 91.3% in assay [6] (setting [10]). Besides, in assay [2], the Her2 level is 114% (inactive). In addition, the differential viability (reversal) in assay [6] (H69AR cells + 2 uM doxorubicin) was 10.3% (inactive). Further, the inhibition in assay [7] was -5.27% (inactive); in assay [8] it was -5.57% (inactive).
